A selection: hits, their analogues and other compounds. The true share with any hit is near 1.6%.
RBBP9 inh: human RBBP9 inhibitors, primary screen, biochemical, fluorescence polarization, FP-Rh probe, HTS; Serine hydrolase RBBP9 (Homo sapiens), O75884; recombinant RBBP9; inhibition, % at 7.94 µM; hit rate 0.2% among 220,000; AID 1515, 2009;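 active means inhibition above the campaign mean of all tested compounds plus 3 SD, cut at about 14% in these data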;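 further: plate controls were DMSO wells with RBBP9 for no effect and wells lacking RBBP9 protein for full effect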
Target sequence (O75884 whole entry, looked up): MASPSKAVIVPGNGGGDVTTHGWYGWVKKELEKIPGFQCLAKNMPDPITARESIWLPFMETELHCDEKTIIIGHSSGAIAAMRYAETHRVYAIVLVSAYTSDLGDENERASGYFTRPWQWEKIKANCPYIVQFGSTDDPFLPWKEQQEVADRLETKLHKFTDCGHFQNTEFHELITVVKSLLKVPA
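System: RBBP9 protein / Quantity: 2.5 µM RBBP9 dispensing solution, before mixing / Also added: Serine-hydrolase probe FP-Rh, 375 nM pre-mixing / Dosing: 7.94 µM single dose, 0.794% DMSO / Timing: enzyme-compound preincubation 30 min, then probe labeling 45 min, 25 °C / Signal: FP readout at 525/598 nm / Controls: DMSO-treated enzyme wells and wells lacking RBBP9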
TCR-CD3 inh: inhibitors of human TCR-CD3 interaction, primary screen, biochemical, fluorescence, TAMRA-labeled TCR probe; inhibition, % at 9.4 µM; hit rate 0.37% among 360,000; in the data active means inhibition above about 19%;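 further: recombinant mutant TCR 2C K166C tagged with TAMRA read by polarization; 0% = receptor in buffer alone and 100% = receptor with positive control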
PABP polyA inh: PABP poly(A) RNA binding inhibitors, primary screen, biochemical, fluorescence polarization, uHTS | Polyadenylate-binding protein 1 (Homo sapiens), P11940 | calls only at 35 µM | hit rate 1% among 290,000 | AID 2014, 2009;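 further: calls also rest on retests at 20 µM and on dose response follow-up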
eIF4H FP inh: human eIF4H binding inhibitors, primary screen, translation initiation inhibitor project, biochemical, uHTS, fluorescence polarization; Eukaryotic translation initiation factor 4H (Homo sapiens), Q15056; eIF4H fluorescence polarization binding assay; inhibition, % at 35 µM; hit rate 0.94% among 290,000;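 further: calls also rest on retests at 20 µM and on dose response follow-up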
MLLE-PAM2 inh: inhibitors of PABP1 MLLE–PAM2 peptide binding, primary screen, biochemical, fluorescence polarization, FITC-PAM2, GST-MLLE; Polyadenylate-binding protein 1 (Homo sapiens), P11940; inhibition, % at 20 µM; hit rate 0.36% among 360,000; in the data active means inhibition above about 35%, passing the limit was not always enough;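 further: plate controls were DMSO wells with GST-MLLE for no effect and wells lacking GST-MLLE protein for full effect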
BSA probe FL: compounds interfering with TAMRA-BSA probe, counter-screen for TCR-CD3 interaction inhibitor project, biochemical, fluorescence, TAMRA-labeled BSA; shares compounds with TCR-CD3 inh; TAMRA-labeled BSA probe fluorescence counterscreen; inhibition, % at 9.4 µM; hit rate 10% among 1,200; in the data active means inhibition above about 23%;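 further: 0% = buffer low control and 100% = reference high control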
TCR-CD3 inh conf: TCR-CD3 interaction inhibitors, retest, confirmation, biochemical, fluorescence, TAMRA-labeled TCR probe; shares compounds with TCR-CD3 inh; AID 652036, 2013; TAMRA-labeled TCR probe fluorescence binding assay; inhibition, % at 9.4 µM; hit rate 48% among 1,200; in the data active means inhibition above about 19%
Active calls of the source: *; i = inactive; ? = inconclusive; . = no result given; + = active, no number. Unless noted, how the calls were made is not given here.

SMILES | RBBP9 inh | TCR-CD3 inh | PABP polyA inh | eIF4H FP inh | MLLE-PAM2 inh | BSA probe FL | TCR-CD3 inh conf
Nc1ccc(-c2c3ccc(=O)cc-3oc3cc(O)ccc23)cc1C(=O)O | . | 38* | ? | ? | i | 49* | 34*
O=C(OCC(=O)N1CCOCC1)c1cccc(S(=O)(=O)Nc2ccc(F)cc2)c1 | . | 39* | . | . | -6 | 0 | -4
O=C(N/N=C/c1c(O)ccc2ccccc12)c1ccc[n+](CCO)c1 | -13 | 26* | i | 6 | -35 | -10 | 17
O=C(N/N=C/c1ccoc1)c1cc(O)cc(O)c1 | . | 20* | + | 96* | -7 | -4 | 23*
COc1ccc(NC(=O)CN(C)C(=O)/C=C/c2cn(-c3ccccc3)nc2-c2ccc(F)cc2)cc1 | . | -5 | . | . | -26 | . | .
CCC1(C)Cc2c(C#N)c(N)sc(=S)c2CO1 (stereo not given) | 0 | 3 | i | 42 | 25 | . | .
CN(C)CCCNC(=O)C[C@H]1C[C@H](C(=O)N2CCCCC2)[C@@]2(C)c3[nH]c4ccc(Cl)cc4c3CCN2C1=O | . | -4 | . | . | -6 | . | .
Oc1ccccc1/C=N/c1c(-c2ccco2)nc2ccccn12 | -3 | 20* | ? | ? | 21 | 1 | 4
CS(=O)(=O)c1ccc(C(=O)Nc2nc(-c3ccco3)c(-c3ccco3)s2)cc1 | . | 34* | . | . | -5 | -6 | 3
Cc1cccc(C(=O)NNC(=O)c2ccco2)c1O | . | 19* | i | -9 | 2 | -5 | 12
COc1ccc(-n2c(COc3cccc(C)c3)nnc2SCC(=O)O)cc1 | . | -5 | i | 1 | -33 | . | .
COc1ccccc1NC(=O)NNC(=O)c1ccc2ccccc2c1 | . | -4 | i | -3 | -11 | . | .
NC(=S)N/N=C/c1c(O)c(Br)cc2oc3c(c12)CCCC3 | -6 | 43* | i | 105 | 30 | -16 | 28*
O=C(NCc1ccccc1)[C@H]1CCCN1C(=O)[C@H]1CCCN1C(=O)c1cccc(Cl)c1 | . | 5 | . | . | . | . | .
CC(=O)N(c1ccc2oc(=O)sc2c1)S(=O)(=O)c1cccs1 | 2 | -5 | i | 53 | 29 | . | .
O=C(O)c1ccc(C[n+]2c(-c3ccccc3)csc2Nc2ccccc2)cc1 | -2 | 4 | i | 1 | -6 | . | .
NNc1ccc([N+](=O)[O-])c2[nH][nH]c(=O)c12 | . | 50* | . | . | -32 | -18 | 106*
CCOc1ccccc1C=NNC(=O)C(=O)NN=Cc1ccccc1OCC | . | 7 | . | . | 1 | . | .
CC(C)(C)c1ccc(C#C[C@@H]2C=C[C@@H](O)[C@@H](COC(=O)Nc3ccccc3)O2)cc1 | . | 14 | . | . | . | . | .
CC(=O)NC(=S)Nc1ccc(NC(=S)NC(=O)/C=C/c2ccco2)cc1 | -11 | 0 | . | . | 14 | . | .
CCOC(=O)[C@]12CCCC=C1N(Cc1ccc3c(c1)OCO3)C(=O)[C@H](CC(=O)NCC13CC4CC(CC(C4)C1)C3)C2 | . | -1 | . | . | . | . | .
CCOc1cccc(=O)c2c(C)n(Cc3ccccc3)c(C)c12 | 5 | -8 | i | 31 | -8 | . | .
COc1ccccc1Cc1c(-c2ccc(Cl)cc2)nc2ccc(C)cn12 | . | 3 | . | . | . | . | .
CC(C)C[C@H]1COc2cc(NCCCN3CCOCC3)ccc2S(=O)(=O)N1 | . | 1 | . | . | . | . | .
COc1cc(O)c(/C=N/NC(=O)c2ccncc2)c(OC)c1[N+](=O)[O-] | -9 | 19* | i | 26 | 15 | 0 | 31*
SMILES | RBBP9 inh | TCR-CD3 inh | PABP polyA inh | eIF4H FP inh | MLLE-PAM2 inh | BSA probe FL | TCR-CD3 inh conf
COCc1cc(N2CCN(C(=O)OC(C)(C)C)C[C@@H]2C)ccc1Br | . | 10 | . | . | . | . | .
CC(C)C[C@H](NC(=O)c1nc[nH]c1C(=O)N[C@@H](CCCCNC(=O)OC(C)(C)C)C(=O)OC(C)(C)C)C(=O)OCc1ccccc1 | . | -2 | i | -2 | -5 | . | .
CC(=O)Nc1cc(-c2ccccc2N(C)C)cn2c(-c3ccc(S(C)(=O)=O)cc3)cnc12 | . | 31* | . | . | 191 | 6 | 14
COc1ccc(-n2c(COc3ccc(C)cc3)nnc2SCC(=O)O)cc1 | . | 31* | i | -1 | -14 | 13 | 7
O=C(NC(=S)Nc1ccccc1O)c1ccccc1Cl | -12 | 23* | i | 1 | 44* | -5 | 16
N#Cc1cccn1-c1nccc(-c2cccs2)n1 | -6 | -3 | i | -5 | -15 | . | .
C[C@H](c1ccccc1)N1C[C@@H](COCc2ccccc2)Oc2cccc(F)c2S1(=O)=O | . | -8 | . | . | . | . | .
O=C(NNC(=O)c1cc(Cl)ccc1O)c1ccc(NS(=O)(=O)c2cccs2)cc1 | . | 24* | . | . | 4 | -17 | 17
Cc1[nH]nc(SCC(=O)NCc2ccccc2)c1[N+](=O)[O-] | 4 | 10 | i | -1 | 2 | . | .
O=C1Nc2ccccc2/C1=N\N=C\c1ccc(O)c(O)c1 | -3 | 32* | i | 18 | -5 | -15 | 41*
Cn1ccc2c(N3CCCCCC3)cc3c(c21)C1CCC3O1 (stereo not given) | . | 22* | . | . | 17 | 1 | 2
CCSC1=N/C(=C\c2ccc3c(c2)OCO3)C(=O)S1 | -8 | 7 | i | -2 | -14 | . | .
COc1ccc(N(C)C(=O)Nc2ccc3nsnc3c2)cc1 | -1 | 0 | i | 11 | 10 | . | .
Cc1cc(C)n(Cc2ccc(F)cc2)c(=O)c1C#N | 0 | . | i | 0 | -2 | . | .
CCC(C(=O)OCC(=O)c1ccc(OC)cc1OC)c1ccccc1 (stereo not given) | . | 4 | . | . | -6 | . | .
C#CCN1C(=O)[C@]2(OCCC=C[C@H]2C)c2ccccc21 | . | 8 | . | . | . | . | .
Cc1ccc(C(=O)NNC(=O)c2ccccc2O)cc1S(=O)(=O)N1CCCCC1 | . | 24* | . | . | 6 | -4 | 23*
COc1ccc(/C=N\NC(=O)c2cc(O)c(O)c(O)c2)cc1CN1CCN(c2ccc(F)cc2)CC1 | 7 | 23* | i | -4 | -2 | -8 | 23*
COc1ccc(CN2CCNC(=O)C2CC(=O)NCCc2nc(C)c(C)s2)cc1C (stereo not given) | . | 4 | i | 8 | 30 | . | .
